# Reference: ChEMBL document CHEMBL1149898, “A biaryl xanthone derivative having axial chirality from Penicillium vinaceum” (J Nat Prod, 2008)
# Activity calls are given as the source filed them. The calls are words filed in the database; no cut-off is given here.
# Experiments:
# Staphylococcus aureus = assay: Antibacterial activity against Staphylococcus aureus by disk diffusion test; assay type: functional, organism-based
# Method in brief: (§1)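 Bacterial suspensions were grown 2–5 h to a suitable OD, diluted with water and swabbed evenly over agar. After the inoculum dried, disks carrying 10, 50, 100 and 200 µg of compound were applied. Plates were incubated overnight, and zone diameters around the disks were measured.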
# Bacillus subtilis = assay: Antibacterial activity against Bacillus subtilis by disk diffusion test; assay type: functional, organism-based; method in brief: as §1
# [1] = system: Agrobacterium tumefaciens; assay: Antitumor activity against Agrobacterium tumefaciens-induced 10 ppm crown gall tumor in potato tubers at […] after 21 days by crown gall tumor potato disk test; assay type: functional
# Method in brief: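 Potato tubers were surface-sterilized in 1% NaOCl for 20 min and cut into 5 mm disks, 10 per 2% agar plate. A 48 h Agrobacterium tumefaciens culture, mixed with compound in DMSO at 10 or 100 µg/mL, was applied to each disk. Plates were kept at 28 °C for 21 days. Tumors per disk were counted; % inhibition = 100 − (mean tumors sample/mean control)×100.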
# Paracentrotus lividus = assay: Inhibition of sea urchin egg fertilization by sea urchin sperm assessed as inhibition of divided eggs by light microscopy; assay type: functional, organism-based
# Method in brief: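 Eggs were rinsed, filtered and diluted in artificial seawater to 2000 eggs/mL. "Dry" sperm was diluted 1:50 in ASW, and 10 µL was added per 1 mL eggs at 20 °C. Compounds were in DMSO at 50 µg/mL, with DMSO-only controls. Eggs were cultured at room temperature with gentle agitation, and percent divided eggs was scored by light microscopy 30 min post-fertilization.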
# Escherichia coli = assay: Antibacterial activity against Escherichia coli by disk diffusion test; assay type: functional, organism-based; method in brief: as §1
# Saccharomyces cerevisiae = assay: Antifungal activity against Saccharomyces cerevisiae after 18 to 24 hrs by disk diffusion test; assay type: functional, organism-based
# Method in brief: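 Diluted yeast inoculum was spread on 90 mm agar plates supplemented with 2% glucose and dried for 5–15 min. Disks loaded with 10, 50, 100 and 200 µg of compound were placed on top. Plates were incubated 18–24 h at 28 °C, then inhibition zone diameters were measured.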
SMILES,Activity (Staphylococcus aureus),Activity (Bacillus subtilis),inhibition (INH) [1] [%],IC50 (Paracentrotus lividus) [µg/mL],Activity (Escherichia coli),Activity (Saccharomyces cerevisiae)
COc1oc2cc(O)c(O)c(C(=O)O)c2c(=O)c1-c1c(C(C)=O)cc2c(=O)c3c(C(=O)O)c(O)c(O)cc3oc2c1C(C)=O,inactive,inactive,72,0.05,inactive,inactive
CC(=O)c1cc2c(=O)c3c(C(=O)O)c(O)c(O)cc3oc2c(C(C)=O)c1C1COc2cc(O)c(O)c(C(=O)O)c2C1=O (stereo not drawn),inactive,inactive,12,0.71,inactive,inactive
CC(=O)c1cc2c(=O)c3c(C(=O)O)c(O)c(O)cc3oc2c(C(C)=O)c1-c1coc2cc(O)c(O)c(C(=O)O)c2c1=O [VINAXANTHONE],inactive,inactive,67,0.12,inactive,inactive
